14 molecules from ChEMBL document CHEMBL4706595, “1,3-Oxazine-2-one derived dual-targeted molecules against replicating and non-replicating forms of Mycobacterium tuberculosis” (Eur J Med Chem, 2020) can be followed below.

The test system of assay [1] is Mycobacterium tuberculosis. Put plainly: Antimycobacterial activity against non-replicating Mycobacterium tuberculosis H37Rv expressing pFCA-LuxAB assessed as bacterial growth inhibition incubated for 10 days under anerobic condition by low oxygen recovery assay. The conditions noted are these: 240 h, time 10 day. The format is functional.
The test system of assay [2] is Mycobacterium tuberculosis. Put plainly: Antimycobacterial activity against replicating Mycobacterium tuberculosis H37Ra assessed as inhibition of bacterial growth incubated for 7 days by MABA assay. Conditions: time 7 day. In kind it is functional. On the technique in general: Alamar Blue is a resazurin reagent that responds to reducing activity.
The test system of assay [3] is Mycobacterium tuberculosis. In words: Antimycobacterial activity against replicating Mycobacterium tuberculosis H37Rv assessed as inhibition of bacterial growth incubated for 7 days by MABA assay. In kind it is functional. Conditions: time 7 day.
Assay [4] relates to Mycolicibacterium smegmatis. In words: Antimycobacterial activity against Mycobacterium smegmatis mc2155 assessed as inhibition of bacterial growth incubated for 48 hrs by broth microdilution method. In kind it is functional. Conditions: MC2 155. A general note: Broth dilution looks for growth in wells or tubes with falling amounts of substance.
Assay [5] is described as follows: Cytotoxicity against human PBMC assessed as reduction in cell growth after 72 hrs by MTT assay. The format is tissue-based.
In assay [6] the test system is Mycobacterium tuberculosis. In words: Antimycobacterial activity against Mycobacterium tuberculosis H37Rv ATCC 27294 assessed as inhibition of bacterial growth by agar plate dilution method. In kind it is functional. The method in brief: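 MIC determined by agar plate dilution method; isoniazid and rifampin run as references.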

Converted amounts (≈) assume the structure as drawn.

Take `CC(=O)Oc1cccc(Nc2nc3ccccc3c(=O)o2)c1`: the minimum inhibitory concentration (MIC) (in general, the smallest concentration in the dilution series that meets the test's criterion for growth inhibition) in assay [1] is 80.3 µg/mL (≈ 271 µM); in assay [2] it was over 100 µg/mL; in assay [3], over 100 µg/mL; in assay [4], 100 µg/mL (≈ 338 µM). Moreover, the half-inhibitory concentration (IC50) – broadly, the concentration that inhibits the measured activity by half – in assay [5] is 131 µg/mL (≈ 444 µM).

On to `NNC(=O)c1ccncc1` [ISONIAZID], for which the MIC in assay [1] was over 128 µg/mL; in assay [2], 0.3 µg/mL (≈ 2.19 µM); in assay [6], 0.4 µg/mL (≈ 2.92 µM); in assay [3] it was 0.43 µg/mL (≈ 3.14 µM); in assay [4], 6.1 µg/mL (≈ 44.5 µM). In addition, the IC50 in assay [5] was found to be 71.7 µg/mL (≈ 523 µM).

Turning to `CCCCCCCCCCCCCCCCCCOc1ccc(C(=O)OCCCOc2cccc(Nc3nc4ccccc4c(=O)o3)c2)cc1`, the MIC in assay [1] was found to be 38.2 µg/mL (≈ 55.7 µM); in assay [2] it was 60.4 µg/mL (≈ 88.2 µM); in assay [3], 56.1 µg/mL (≈ 81.9 µM); in assay [4] it was 12.5 µg/mL (≈ 18.3 µM). For the same molecule, the half-inhibitory concentration (IC50) in assay [5] was 158 µg/mL (≈ 231 µM).

`CCC(=O)Oc1cccc(Nc2nc3ccccc3c(=O)o2)c1`: the MIC was 98.5 µg/mL (≈ 317 µM) in assay [1], over 100 µg/mL in assay [2], over 100 µg/mL in assay [3] and 100 µg/mL (≈ 322 µM) in assay [4]. Moreover, the IC50 in assay [5] was found to be 180 µg/mL (≈ 579 µM).

Turning to `CO[C@H]1/C=C/O[C@@]2(C)Oc3c(C)c(O)c4c(O)c(c(/C=N/N5CCN(C)CC5)c(O)c4c3C2=O)NC(=O)/C(C)=C\C=C\[C@H](C)[C@H](O)[C@@H](C)[C@@H](O)[C@@H](C)[C@H](OC(C)=O)[C@@H]1C` [RIFAMPIN], the MIC in assay [1] stood at 0.04 µg/mL (≈ 0.0486 µM); in assay [2], 0.02 µg/mL (≈ 0.0243 µM); in assay [6], 0.01 µg/mL (≈ 0.0122 µM); in assay [3], 0.01 µg/mL (≈ 0.0122 µM); in assay [4], 1.5 µg/mL (≈ 1.82 µM). Besides, the IC50 in assay [5] came to 62.9 µg/mL (≈ 76.5 µM).

In the case of `CCCCCCCCCCOc1ccc(C(=O)OCCCOc2cccc(Nc3nc4ccccc4c(=O)o3)c2)cc1`, the MIC turned out to be 45.1 µg/mL (≈ 78.7 µM) in assay [1], 38 µg/mL (≈ 66.4 µM) in assay [2], 32.1 µg/mL (≈ 56.1 µM) in assay [3] and 100 µg/mL (≈ 175 µM) in assay [4]. The IC50 in assay [5] amounted to 173 µg/mL (≈ 303 µM).

As to `CCCCCCC(=O)Oc1cccc(Nc2nc3ccccc3c(=O)o2)c1`, the MIC in assay [1] was over 100 µg/mL; in assay [2], over 100 µg/mL; in assay [3], over 100 µg/mL; in assay [4], 50 µg/mL (≈ 136 µM). Moreover, in assay [5], the concentration for half-maximal inhibition (IC50) came out at 176 µg/mL (≈ 481 µM).

With `COc1ccc(C(=O)OCCCOc2cccc(Nc3nc4ccccc4c(=O)o3)c2)cc1`, the MIC in assay [1] was 40 µg/mL (≈ 89.6 µM); in assay [2], 8.16 µg/mL (≈ 18.3 µM); in assay [3], 9.71 µg/mL (≈ 21.7 µM); in assay [4], over 100 µg/mL. Moreover, in assay [5], the IC50 was 162 µg/mL (≈ 364 µM).

Turning to `CCCCCCCCOc1ccc(C(=O)OCCCOc2cccc(Nc3nc4ccccc4c(=O)o3)c2)cc1`, the minimum inhibitory concentration (MIC) in assay [1] came to 18.9 µg/mL (≈ 34.8 µM); in assay [2], 16.2 µg/mL (≈ 29.8 µM); in assay [3], 12.4 µg/mL (≈ 22.8 µM); in assay [4] it was 12.5 µg/mL (≈ 23 µM). The half-maximal inhibitory concentration (IC50) in assay [5] turned out to be 154 µg/mL (≈ 283 µM).

`CCCCCCCCCC(=O)Oc1cccc(Nc2nc3ccccc3c(=O)o2)c1`: the MIC in assay [1] is 53.3 µg/mL (≈ 130 µM); in assay [2], 29.6 µg/mL (≈ 72.4 µM); in assay [3], 33 µg/mL (≈ 80.7 µM); in assay [4], 25 µg/mL (≈ 61.2 µM). The half-maximal inhibitory concentration (IC50) in assay [5] was 195 µg/mL (≈ 476 µM).

Take `CC(C)=CCOc1ccc(C(=O)OCCCOc2cccc(Nc3nc4ccccc4c(=O)o3)c2)cc1`: the MIC in assay [1] is over 100 µg/mL; in assay [2], over 100 µg/mL; in assay [3], over 100 µg/mL; in assay [4], 12.5 µg/mL (≈ 25 µM). For the same molecule, the half-inhibitory concentration (IC50) in assay [5] turned out to be 190 µg/mL (≈ 380 µM).

In the case of `CCCCCCCC(=O)Oc1cccc(Nc2nc3ccccc3c(=O)o2)c1`, the MIC in assay [1], in assay [2], in assay [3] and in assay [4] was over 100 µg/mL in each case. The IC50 in assay [5] came out at 190 µg/mL (≈ 499 µM).

`CCOc1ccc(C(=O)OCCCOc2cccc(Nc3nc4ccccc4c(=O)o3)c2)cc1`: the MIC in assay [1], in assay [2], in assay [3] and in assay [4] was over 100 µg/mL throughout. Moreover, the IC50 in assay [5] worked out at 102 µg/mL (≈ 223 µM).

Take `CCCCCCCCCCCCCCCC(=O)Oc1cccc(Nc2nc3ccccc3c(=O)o2)c1`: the minimal inhibitory concentration (MIC) was over 100 µg/mL in assay [1], over 100 µg/mL in assay [2], over 100 µg/mL in assay [3] and 100 µg/mL (≈ 203 µM) in assay [4]. The IC50 in assay [5] was found to be 182 µg/mL (≈ 369 µM).
